Experimental data taken from publication PMC7593347 (International Journal for Parasitology: Drugs and Drug …, 2020).
Read-outs that look alike come from different tables or passages of the source.

Legend:
C. parvum HNJ-1 strain = experiment: Initial epigenetic library compound screening for C. parvum; assay type: cell-based, Cryptosporidium parvum; details: for inhibition at 5 µM: Cryptosporidium parvum, HCT-8, 48 h, read-out: Parasite inhibition (%) (primary screening); for Parasite inhibition (%) (primary screening): 5 μM, 48 h, HCT-8 cells, vs DMSO, single experiment, single replicate
C. parvum [1] = assay type: cell-based, Cryptosporidium parvum; details: for inhibition at 5 µM: Cryptosporidium parvum, HCT-8, 48 h, read-out: Parasite inhibition (%); for Parasite inhibition (%): C. parvum, 5 μM, HCT-8 cells, compound present from inoculation, 48 h
HCT-8 cells = experiment: Cytotoxicity to HCT-8 cells; assay type: cell-based, human; details: read-out: Host cell IC50
C. parvum [2] = details: ref Darkin-Rattray et al., 1996; cited from earlier work
C. parvum [3] = experiment: C. parvum growth when compound is added after invasion of host cells; assay type: cell-based, Cryptosporidium parvum; details: 5 μM added after 3 h invasion, further 45 h, compared with DMSO control
Method in brief: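 HCT-8 cells (2 × 10^4/well) grown 24 h, infected with 5 × 10^4 HNJ-1 oocysts in RPMI-1640 for 3 h; test compound (5 μM) or DMSO then added for 45 h; nitazoxanide 5 μM as control. Methanol-fixed, BSA-blocked, Sporo-Glo stained; 42 fields/well imaged at 20×, parasites and nuclei counted automatically; relative to DMSO. Triplicate wells, three independent experiments.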

[4] = system: acetylated histone H3K9 of C. parvum sporozoites; experiment: Acetylated histone in extracellular parasites; assay type: cell-based, Cryptosporidium parvum; details: Fig. 4A, 10 μM, incubation 30 min
C. parvum [5] = details: read-out: IC50 against C. parvum, ref Bessoff et al., 2013, cited from earlier work
C. parvum [6] = details: 100 or 200 mg/kg; ref Theodos et al., 1998; cited from earlier work
T. gondii RH-2F = experiment: T. gondii growth assay; assay type: cell-based, Toxoplasma gondii; details: 5 μM, positive control, HFF cells, 48 h

Compound	inhibition at 5 µM (C. parvum HNJ-1 strain) [%]	inhibition at 5 µM (C. parvum [1]) [%]	IC50 (HCT-8 cells; Homo sapiens, HCT-8, 48 h) [µM]	Parasite inhibition (%) (primary screening) (C. parvum HNJ-1 strain)	Parasite inhibition (%) (C. parvum [1])	IC50 (HCT-8 cells; HCT-8 cells, 48 h) [µM]	also measured
CCC(=O)CCCCC[C@@H]1NC(=O)[C@H]2CCCCN2C(=O)[C@H]([C@@H](C)CC)NC(=O)[C@H](Cc2cn(OC)c3ccccc23)NC1=O [Apicidin]	83	83.5 ± 1.4	1.5 ± 0.1	–	–	–	minimum concentration at which all C. parvum growth was inhibited (C. parvum [2]): 45 µM
O=C1c2ccccc2C(=O)c2c(NCCc3ccc(O)cc3)ccc(NCCc3ccc(O)cc3)c21 [BML-266]	–	–	–	97	64.7 ± 3.9%	51.2 ± 0.6	–
CC(=O)Nc1ccc(C(=O)Nc2ccccc2N)cc1 [CI-994]	88	-15.7 ± 8.4	24.6 ± 2.4	–	no effect on growth inhibition	–	–
CN(C)c1ccc(C(=O)NCCCCCCC(=O)NO)cc1 [M-344]	–	–	–	71	71.3 ± 1.7%	2.3 ± 0.2	–
O=Nc1ccc(O)c2ncccc12 [NSC-3852]	–	–	–	88	64.4 ± 0.4%	36.7 ± 1	–
O=C(/C=C/C#Cc1cccc(NS(=O)(=O)c2ccccc2)c1)NO [Oxamflatin]	100	49.8 ± 4	2.5 ± 0.1	–	–	–	–
O=C(CCCCCN1C(=O)c2cccc3cccc(c23)C1=O)NO [Scriptaid]	10	4 ± 5.7	11.9 ± 1.3	–	did not inhibit the growth	–	–
CC(/C=C/C(=O)NO)=C\[C@@H](C)C(=O)c1ccc(N(C)C)cc1 [TrichostatinA]	–	–	–	76	75.7 ± 0.8%	1.6 ± 0.1	–
CC(=O)Oc1ccccc1C(=O)Nc1ncc([N+](=O)[O-])s1 [nitazoxanide]	–	–	–	–	–	–	relative number of C. parvum (C. parvum [3]): 44.9 ± 7.3%; Density of bands of H3K9Ac/H3 normalized by the loading control [4]: increased; IC50 (C. parvum [5]): 3.7 µM; IC50 (C. parvum [5]; listed as Nitazoxanide): ~3.7 µM; reduction of the parasite in C. parvum-infected SCID mice (C. parvum [6]): ineffective
CCc1nc(N)nc(N)c1-c1ccc(Cl)cc1 [pyrimethamine]	–	–	–	–	–	–	growth of T. gondii (T. gondii RH-2F): completely inhibited
